In ChEMBL document CHEMBL4130549, “Synthesis and bioactivities study of new antibacterial peptide mimics: The dialkyl cationic amphiphiles” (Eur J Med Chem, 2018):
Activity calls are given as the source filed them.

How the values were obtained:
Staphylococcus aureus [1] = experiment: Induction of inner membrane permeabilization in Staphylococcus aureus ATCC 29213 at 20 ug/ml measured every 2 mins for 12 mins by propidium iodide staining based fluorescence assay; format: functional, organism-based
Procedure, shortened: (§1)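 Mid-log cells (~10^8 CFU/mL) pre-incubated with propidium iodide (10 µM, 50 µL), 30 min for S. aureus and 40 min for E. coli. Fluorescence (ex 535/em 617 nm) read for 8 min, then compound added to 20 µg/mL final and monitored every 2 min for 12 min. Water-treated control.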

Staphylococcus aureus [2] = experiment: Antibacterial activity against methicillin-resistant Staphylococcus aureus isolate M6 after 16 to 20 hrs by broth microdilution method; format: functional
Procedure, shortened: (§2)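 CLSI broth microdilution in cation-adjusted Mueller-Hinton broth. A 4-6 h culture was diluted to about 10⁶ CFU/mL and mixed 1:1 with twofold compound dilutions (256–0.5 µg/mL before mixing) prepared from aqueous stocks. Plates were incubated at 37 °C for 16-20 h. Each concentration was tested in duplicate, and the experiment was repeated at least twice.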

Salmonella enterica = experiment: Antibacterial activity against Salmonella enterica after 16 to 20 hrs by broth microdilution method; format: functional
Procedure, shortened: (§3)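 Broth microdilution per CLSI in cation-adjusted Mueller-Hinton broth; 4-6 h cultures (~10⁸ CFU/mL) diluted to ~10⁶ CFU/mL and mixed 1:1 with twofold dilutions of water-dissolved compound (256 to 0.5 µg/mL). Incubated 16-20 h at 37 °C; MIC read visually. Each concentration run in duplicate, whole experiment repeated at least twice. MRSA, KPC and NDM-1 strains were clinical isolates.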

Klebsiella pneumoniae [3] = experiment: Antibacterial activity against carbapenemase-producing Klebsiella pneumoniae after 16 to 20 hrs by broth microdilution method; format: functional; procedure, shortened: as §3
Staphylococcus aureus [4] = experiment: Antibacterial activity against Staphylococcus aureus ATCC 29213 after 16 to 20 hrs by broth microdilution method; format: functional; procedure, shortened: as §2
Klebsiella pneumoniae [5] = experiment: Antibacterial activity against carbapenemase-producing Klebsiella pneumoniae isolate K4 after 16 to 20 hrs by broth microdilution method; format: functional; procedure, shortened: as §3
Klebsiella pneumoniae [6] = experiment: Antibacterial activity against carbapenemase-producing Klebsiella pneumoniae isolate K6 after 16 to 20 hrs by broth microdilution method; format: functional; procedure, shortened: as §3
Enterobacteriaceae [7] = experiment: Antibacterial activity against NDM-1-producing Enterobacteriaceae isolate N8 after 16 to 20 hrs by broth microdilution method; format: functional; procedure, shortened: as §3
Staphylococcus aureus [8] = experiment: Antibacterial activity against methicillin-resistant Staphylococcus aureus isolate M1 after 16 to 20 hrs by broth microdilution method; format: functional; procedure, shortened: as §2
Staphylococcus aureus [9] = experiment: Induction of cytoplasmic membrane depolarization in Staphylococcus aureus ATCC 29213 at 20 ug/ml measured every 2 mins for 12 mins by diSC35 staining based fluorescence assay; format: functional, organism-based
Procedure, shortened: (§4)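 Mid-log cells (4–6 h) pelleted, washed and resuspended (~10^8 CFU/mL) in PBS for S. aureus, or in 5 mM HEPES, 5 mM glucose and 100 mM KCl (1:1:1) for E. coli. Preloaded with diSC35 (10 µM, 50 µL), 30 min for S. aureus and 40 min plus EDTA (200 µM, 50 µL) for E. coli. Baseline read 8 min (ex 622/em 670 nm), then compound added to 20 µg/mL final and read every 2 min for 12 min. Water control.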

Staphylococcus aureus [10] = experiment: Antibacterial activity against methicillin-resistant Staphylococcus aureus isolate M10 after 16 to 20 hrs by broth microdilution method; format: functional; procedure, shortened: as §2
Klebsiella pneumoniae [11] = experiment: Antibacterial activity against carbapenemase-producing Klebsiella pneumoniae isolate K3 after 16 to 20 hrs by broth microdilution method; format: functional; procedure, shortened: as §3
[12] = Hemolytic activity in sheep RBC after 1 hr; format: ADME, cell-based, Ovis aries, Erythrocyte; settings: sheep red blood cells (erythrocytes)
Procedure, shortened: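 Sheep RBCs suspended at 5% in PBS; 150 µL added to 50 µL compound dilutions (5120 to 10 µg/mL series). Incubated 1 h at 37 °C, then centrifuged; supernatant absorbance read at 540 nm. Lysis (%) = (A−A0)/(Atotal−A0)×100, with untreated 5% RBC as A0 and 0.1% Triton X-100 as total.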

Staphylococcus aureus [13] = experiment: Antibacterial activity against methicillin-resistant Staphylococcus aureus isolate M9 after 16 to 20 hrs by broth microdilution method; format: functional; procedure, shortened: as §2
Escherichia coli [14] = experiment: Induction of inner membrane permeabilization in Escherichia coli ATCC 25922 at 20 ug/ml measured every 2 mins for 12 mins by propidium iodide staining based fluorescence assay; format: functional, organism-based; procedure, shortened: as §1
Enterobacteriaceae [15] = experiment: Antibacterial activity against NDM-1-producing Enterobacteriaceae isolate N3 after 16 to 20 hrs by broth microdilution method; format: functional; procedure, shortened: as §3
Enterobacteriaceae [16] = experiment: Antibacterial activity against NDM-1-producing Enterobacteriaceae after 16 to 20 hrs by broth microdilution method; format: functional; procedure, shortened: as §3
Escherichia coli [17] = experiment: Induction of outer membrane permeabilization in Escherichia coli ATCC 25922 at 20 ug/ml measured every 2 mins for 12 mins by NPN staining based fluorescence assay; format: functional, organism-based
Procedure, shortened: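 Mid-log E. coli (~10^8 CFU/mL) in black plates pre-incubated about 40 min with NPN (10 µM, 50 µL). Baseline read 8 min (ex 350/em 420 nm), then compound added to 20 µg/mL final and fluorescence followed every 2 min for 12 min. Water-treated control.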

Klebsiella pneumoniae [18] = experiment: Antibacterial activity against carbapenemase-producing Klebsiella pneumoniae isolate K8 after 16 to 20 hrs by broth microdilution method; format: functional; procedure, shortened: as §3
Staphylococcus aureus [19] = experiment: Antibacterial activity against methicillin-resistant Staphylococcus aureus isolate M2 after 16 to 20 hrs by broth microdilution method; format: functional; procedure, shortened: as §2
Klebsiella pneumoniae [20] = experiment: Antibacterial activity against carbapenemase-producing Klebsiella pneumoniae isolate K10 after 16 to 20 hrs by broth microdilution method; format: functional; procedure, shortened: as §3
Klebsiella pneumoniae [21] = experiment: Antibacterial activity against carbapenemase-producing Klebsiella pneumoniae isolate K9 after 16 to 20 hrs by broth microdilution method; format: functional; procedure, shortened: as §3
Enterobacteriaceae [22] = experiment: Antibacterial activity against NDM-1-producing Enterobacteriaceae isolate N1 after 16 to 20 hrs by broth microdilution method; format: functional; procedure, shortened: as §3
Staphylococcus aureus [23] = experiment: Antibacterial activity against methicillin-resistant Staphylococcus aureus isolate M3 after 16 to 20 hrs by broth microdilution method; format: functional; procedure, shortened: as §2
Enterobacteriaceae [24] = experiment: Antibacterial activity against NDM-1-producing Enterobacteriaceae isolate N6 after 16 to 20 hrs by broth microdilution method; format: functional; procedure, shortened: as §3
Enterobacteriaceae [25] = experiment: Antibacterial activity against NDM-1-producing Enterobacteriaceae isolate N5 after 16 to 20 hrs by broth microdilution method; format: functional; procedure, shortened: as §3
Enterobacteriaceae [26] = experiment: Antibacterial activity against NDM-1-producing Enterobacteriaceae isolate N9 after 16 to 20 hrs by broth microdilution method; format: functional; procedure, shortened: as §3
Klebsiella pneumoniae [27] = experiment: Antibacterial activity against carbapenemase-producing Klebsiella pneumoniae isolate K2 after 16 to 20 hrs by broth microdilution method; format: functional; procedure, shortened: as §3
Klebsiella pneumoniae [28] = experiment: Antibacterial activity against carbapenemase-producing Klebsiella pneumoniae isolate K1 after 16 to 20 hrs by broth microdilution method; format: functional; procedure, shortened: as §3
Staphylococcus aureus [29] = experiment: Antibacterial activity against methicillin-resistant Staphylococcus aureus isolate M5 after 16 to 20 hrs by broth microdilution method; format: functional; procedure, shortened: as §2
Escherichia coli [30] = experiment: Induction of cytoplasmic membrane depolarization in Escherichia coli ATCC 25922 at 20 ug/ml measured every 2 mins for 12 mins by diSC35 staining based fluorescence assay; format: functional, organism-based; procedure, shortened: as §4
Enterobacteriaceae [31] = experiment: Antibacterial activity against NDM-1-producing Enterobacteriaceae isolate N7 after 16 to 20 hrs by broth microdilution method; format: functional; procedure, shortened: as §3
Escherichia coli [32] = experiment: Antibacterial activity against Escherichia coli ATCC 25922 after 16 to 20 hrs by broth microdilution method; format: functional; procedure, shortened: as §3
Enterobacteriaceae [33] = experiment: Antibacterial activity against NDM-1-producing Enterobacteriaceae isolate N2 after 16 to 20 hrs by broth microdilution method; format: functional; procedure, shortened: as §3
Klebsiella pneumoniae [34] = experiment: Antibacterial activity against carbapenemase-producing Klebsiella pneumoniae isolate K7 after 16 to 20 hrs by broth microdilution method; format: functional; procedure, shortened: as §3
Staphylococcus aureus [35] = experiment: Antibacterial activity against methicillin-resistant Staphylococcus aureus isolate M4 after 16 to 20 hrs by broth microdilution method; format: functional; procedure, shortened: as §2
Enterobacteriaceae [36] = experiment: Antibacterial activity against NDM-1-producing Enterobacteriaceae isolate N10 after 16 to 20 hrs by broth microdilution method; format: functional; procedure, shortened: as §3
Enterococcus faecalis = experiment: Antibacterial activity against Enterococcus faecalis after 16 to 20 hrs by broth microdilution method; format: functional; procedure, shortened: as §3
Staphylococcus aureus [37] = experiment: Antibacterial activity against methicillin-resistant Staphylococcus aureus isolate M8 after 16 to 20 hrs by broth microdilution method; format: functional; procedure, shortened: as §2
Staphylococcus aureus [38] = experiment: Antibacterial activity against methicillin-resistant Staphylococcus aureus after 16 to 20 hrs by broth microdilution method; format: functional; procedure, shortened: as §2
Staphylococcus aureus [39] = experiment: Antibacterial activity against methicillin-resistant Staphylococcus aureus isolate M7 after 16 to 20 hrs by broth microdilution method; format: functional; procedure, shortened: as §2
Enterobacteriaceae [40] = experiment: Antibacterial activity against NDM-1-producing Enterobacteriaceae isolate N4 after 16 to 20 hrs by broth microdilution method; format: functional; procedure, shortened: as §3
Klebsiella pneumoniae [41] = experiment: Antibacterial activity against carbapenemase-producing Klebsiella pneumoniae isolate K5 after 16 to 20 hrs by broth microdilution method; format: functional; procedure, shortened: as §3

CCCCCCCCN(CCCCCCCC)C(=O)[C@H](C)N.Cl
16 µg/mL: MIC (Klebsiella pneumoniae [3]) | MIC (Klebsiella pneumoniae [11]) | MIC (Klebsiella pneumoniae [18]) | MIC (Klebsiella pneumoniae [20]) | MIC (Klebsiella pneumoniae [21]) | MIC (Klebsiella pneumoniae [27]) | MIC (Klebsiella pneumoniae [28])
64 µg/mL: MIC (Enterobacteriaceae [7]) | MIC (Enterobacteriaceae [15]) | MIC (Enterobacteriaceae [16]) | MIC (Enterobacteriaceae [22]) | MIC (Enterobacteriaceae [24]) | MIC (Enterobacteriaceae [25]) | MIC (Enterobacteriaceae [26]) | MIC (Enterobacteriaceae [31]) | MIC (Enterobacteriaceae [33]) | MIC (Enterobacteriaceae [36]) | MIC (Enterobacteriaceae [40])
306 µg/mL: HC50 at 1 h [12]
4 µg/mL: MIC (Staphylococcus aureus [2]) | MIC (Staphylococcus aureus [4]) | MIC (Staphylococcus aureus [8]) | MIC (Staphylococcus aureus [10]) | MIC (Staphylococcus aureus [13]) | MIC (Staphylococcus aureus [19]) | MIC (Staphylococcus aureus [23]) | MIC (Staphylococcus aureus [29]) | MIC (Escherichia coli [32]) | MIC (Staphylococcus aureus [35]) | MIC (Staphylococcus aureus [37]) | MIC (Staphylococcus aureus [38]) | MIC (Staphylococcus aureus [39])
32 µg/mL: MIC (Salmonella enterica) | MIC (Klebsiella pneumoniae [5]) | MIC (Klebsiella pneumoniae [6]) | MIC (Klebsiella pneumoniae [34]) | MIC (Klebsiella pneumoniae [41])
8 µg/mL: MIC (Enterococcus faecalis)
active: Activity (Staphylococcus aureus [1]) | Activity (Staphylococcus aureus [9]) | Activity (Escherichia coli [14]) | Activity (Escherichia coli [17]) | Activity (Escherichia coli [30])

CCCCCCCCN(CCCCCCCC)C(=O)[C@@H](N)CO.Cl
32 µg/mL: MIC (Klebsiella pneumoniae [3]) | MIC (Klebsiella pneumoniae [5]) | MIC (Klebsiella pneumoniae [6]) | MIC (Enterobacteriaceae [7]) | MIC (Klebsiella pneumoniae [11]) | MIC (Klebsiella pneumoniae [18]) | MIC (Klebsiella pneumoniae [20]) | MIC (Klebsiella pneumoniae [21]) | MIC (Enterobacteriaceae [22]) | MIC (Enterobacteriaceae [26]) | MIC (Klebsiella pneumoniae [27]) | MIC (Klebsiella pneumoniae [28]) | MIC (Enterobacteriaceae [31]) | MIC (Enterobacteriaceae [33]) | MIC (Klebsiella pneumoniae [34]) | MIC (Enterobacteriaceae [36]) | MIC (Klebsiella pneumoniae [41])
2 µg/mL: MIC (Staphylococcus aureus [10]) | MIC (Enterococcus faecalis) | MIC (Staphylococcus aureus [38]) | MIC (Staphylococcus aureus [39])
16 µg/mL: MIC (Enterobacteriaceae [15]) | MIC (Enterobacteriaceae [16]) | MIC (Enterobacteriaceae [24]) | MIC (Enterobacteriaceae [25]) | MIC (Enterobacteriaceae [40])
active: Activity (Staphylococcus aureus [1]) | Activity (Staphylococcus aureus [9]) | Activity (Escherichia coli [14]) | Activity (Escherichia coli [17]) | Activity (Escherichia coli [30])
> 1000 µg/mL: HC50 at 1 h [12]
4 µg/mL: MIC (Staphylococcus aureus [2]) | MIC (Staphylococcus aureus [4]) | MIC (Staphylococcus aureus [8]) | MIC (Staphylococcus aureus [13]) | MIC (Staphylococcus aureus [19]) | MIC (Staphylococcus aureus [23]) | MIC (Staphylococcus aureus [29]) | MIC (Staphylococcus aureus [35]) | MIC (Staphylococcus aureus [37])
8 µg/mL: MIC (Salmonella enterica) | MIC (Escherichia coli [32])
